Source: PubChem BioAssay
D1 allo mod – D1 CRE-luciferase signal change, two-sided – cell-based, HEK293 D1, dopamine EC30, D1 allosteric modulator project, primary screen; D(1A) dopamine receptor (Homo sapiens), P21728; B-score at 10 µM; dopamine EC30 potentiation; actives deviate in either direction; actives 5.9% (n = 58,000); AID 641, 2007;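 active = luminescence count or its row- and column-corrected plate score outside the 99.7% band of the plate's sample wells, on either side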
Target sequence (P21728 whole entry, looked up): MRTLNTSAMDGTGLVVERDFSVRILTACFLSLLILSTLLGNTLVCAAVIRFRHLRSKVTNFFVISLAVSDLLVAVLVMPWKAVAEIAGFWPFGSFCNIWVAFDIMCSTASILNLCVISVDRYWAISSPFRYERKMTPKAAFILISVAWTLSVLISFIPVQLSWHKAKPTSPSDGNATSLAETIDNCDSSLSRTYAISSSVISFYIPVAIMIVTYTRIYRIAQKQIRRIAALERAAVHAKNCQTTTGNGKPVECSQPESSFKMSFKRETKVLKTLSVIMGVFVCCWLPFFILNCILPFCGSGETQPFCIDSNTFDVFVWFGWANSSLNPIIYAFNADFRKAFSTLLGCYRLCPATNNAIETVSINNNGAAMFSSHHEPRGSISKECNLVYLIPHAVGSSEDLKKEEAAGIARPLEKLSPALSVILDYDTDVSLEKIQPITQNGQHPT
M1 antag – antagonists of rat M1 muscarinic receptor. AID 628, 2007. actives 3.4% (n = 64,000). CHO-M1 cells, Fluo-4 calcium, ACh EC80 antagonist mode; hits give low values. B-score at 10 µM. Muscarinic acetylcholine receptor M1 (Rattus norvegicus), P08482;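 active = calcium fluorescence response, raw or row-and-column corrected B-score, differing from the plate sample mean either way at a set confidence level, mostly lower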
M1 ag – M1 muscarinic receptor agonists, primary screen, CHO-M1 cells, Fluo-4 calcium, agonist mode; Fluo-4 calcium fluorescence; hits give high values; Muscarinic acetylcholine receptor M1; actives 3% (n = 64,000); B-score at 10 µM;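 active = fluorescence rise, raw or as B-score row- and column-corrected plate score, outside the 99.7% band of its plate's samples, either direction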
Jurkat tox 60K – cytotoxicity toward Jurkat T cells, primary screen, cytotoxicity control, cell-based, Jurkat E6.1, 60K MLSMR library. Jurkat E6.1 viability, ATP luminescence, 48 h. inhibition, % at 4 µM. actives 1.2% (n = 56,000). AID 463, 2006;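 active = inhibition above the mean inhibition of all tested compounds plus 3 SD, cut at about 28% in these data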
HEK293 NFkB inh – inhibitors of PMA/ionomycin-induced NF-kB reporter, primary screen, antigen receptor NF-kB inhibitor project, cell-based, HEK-293 luciferase reporter, luminescence; inhibition, % at 3 µM; actives 0.21% (n = 62,000); HEK-293 NF-kB luciferase reporter; AID 465, 2006;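 active = inhibition above the mean of all tested compounds plus 3 SD, cut at about 40% in these data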;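 note: 0% = stimulated DMSO wells and 100% = 10 µM reference inhibitor 5653914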
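Timing: 1 h pretreatment, 16 h stimulation, 37 °C; system: HEK-293 cells with stable firefly luciferase reporter driven by four HIV NF-kB elements; doses: 3 µM once, 0.30% DMSO; measured by: luciferase luminescence; control set: DMSO and 10 µM reference inhibitor; repeats: single test; reagent: PMA plus ionomycin mix as NF-kB-activating stimulus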
hDAT+cocaine – changed hDAT dopamine uptake under cocaine IC80, either direction, primary screen, cocaine antagonist project, cell-based, LLC-PK1 hDAT, [14C]-dopamine uptake, MLSMR | Sodium-dependent dopamine transporter (Homo sapiens), Q01959 | LLC-PK1 hDAT cells, [14C]-dopamine uptake with cocaine IC80; actives deviate in either direction | B-score at 10 µM | actives 1.3% (n = 110,000) | AID 449768, 2010;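 active = Z score or B-score, a plate-position-corrected score, falls beyond the plate's 99.7% confidence bounds, in either direction; inactive = both scores lie inside the 99.7% bounds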;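 note: scored against the spread of the other compound wells on the same plate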
Active calls of the source: *; x = no result shown. In the library only some 7.6% were active in any assay of this set; here they are far more common.

SMILES	D1 allo mod	M1 antag	M1 ag	Jurkat tox 60K	HEK293 NFkB inh	hDAT+cocaine
CCN(CC(=O)Nc1cccc(OC)c1)C(=O)C1CCN(C(=O)Nc2ccccc2)CC1	-0.23	0.24	-0.29	-5	10	-0.0022
COc1cccc(C(C)NC(=O)Nc2cccc(C(F)(F)F)c2)c1 (stereo not drawn)	x	x	x	x	x	-2.3
Cc1c(NC(=O)COC(=O)C(c2ccc(Cl)cc2)C(C)C)c(=O)n(-c2ccccc2)n1C (stereo not drawn)	x	x	x	x	x	-7.9*
O=C(c1cc(-c2ccccc2O)on1)N1CCc2ccccc2C1	0.52	-0.022	-1.3	-6	9	-0.62
O=C(CCN1C(=O)CSC1=O)Nc1ccc(Br)cc1	x	x	x	x	x	0.077
O=C1C(=O)N(CCN2CCOCC2)C(c2ccccn2)/C1=C(/O)c1ccccc1 (stereo not drawn)	0.26	-0.15	-0.047	x	x	0.067
Cc1ccc2nsnc2c1S(=O)(=O)N1CCN(Cc2ccc3c(c2)OCO3)CC1	3.9	-0.3	0.23	-3	-17	5.4*
CCOc1ccc(/C=N/NC(=O)Cc2csc(Nc3cccc(C(F)(F)F)c3)n2)cc1	x	x	x	x	x	1
CCOC(=O)/C(C#N)=C/Nc1ccccc1OC	x	x	x	x	x	-8.2*
O=C(CCCOc1ccccc1)N1CCN(c2ccccn2)CC1	-2.9*	-0.82	-0.2	-1	-8	2.4
S=C(c1ccc(-c2ccccc2Cl)o1)N1CCOCC1	-0.098	1.1*	0.8	1	-24	2
COC(=O)/C=c1/s/c(=C(/C#N)C(=O)N2CCCCC2)n(-c2ccccc2)c1=O	x	0.07	0.047	x	x	x
Cc1ccn2cc(C(=O)Nc3ccccc3N3CCOCC3)nc2c1	-1.6	-0.17	0.069	2	1	-0.013
CN(CC(=O)NCCN1CCCCCC1)S(=O)(=O)c1cccc2nsnc12	0.21	0.58	0.39	-2	11	0.0075
CCC(=O)Nc1cc(C(F)(F)F)ccc1N1CCOCC1	0.64	2	0.5	-12	8	-0.21
Cc1cc2oc(C(=O)N(Cc3ccco3)C3CCS(=O)(=O)C3)cc(=O)c2cc1Cl (stereo not drawn)	0.98	0.18	0.6	11	14	0.24
COc1ccc(NC(=O)c2cccc(N3C(=O)NC4CC3(C)Oc3ccccc34)c2)cc1 (stereo not drawn)	x	x	x	x	x	1.5
COc1ccccc1N1CCN(C(=O)c2ccc(NC(C)=O)cc2)CC1	-0.71	-0.11	0.22	0	10	-3.1*
CCOC(=O)c1nnn(-c2nonc2N)c1-c1ccccc1	9*	-0.24	-0.35	1	21	1.5
Nc1nc(-c2ccccc2)nc(-c2ccccc2O)n1	2.4	-0.51	-0.11	0	3	-0.16
COc1ccc(C)cc1-n1nnnc1SCc1csc(C)n1	0.74	0.0095	0.39	9	28	-8.3*
Cc1cc(C(=O)CSc2nnc(-c3cccc(F)c3)n2N)c(C)n1Cc1ccc2c(c1)OCO2	-7.8*	-0.65	1	37*	16	-0.4
O=C(c1cccn2c(=O)c3ccccc3nc12)N1CCN(Cc2ccc3c(c2)OCO3)CC1	-0.54	-1.2	1.9	x	14	3.2*
CCc1ccc2nc(NC(=O)c3cc(C)on3)sc2c1	0.49	-0.39	0.052	82*	-4	-0.69
Cc1nc2oc3c(NCc4ccccn4)ncnc3c2c2c1COC(C)(C)C2	12*	-0.34	-0.19	-2	8	1.1
SMILES	D1 allo mod	M1 antag	M1 ag	Jurkat tox 60K	HEK293 NFkB inh	hDAT+cocaine
CCOC(=O)c1oc2cccc(O)c2c1C	x	x	x	x	x	1.8
COCCNc1nc(SCC(=O)N2CCN(c3ccccc3)CC2)nc2ccccc12	-0.47	-1.7	1.6	x	10	1.9
CCCCC(=O)Nc1ccc(C(=O)N2CCN(c3ccccc3OC)CC2)cc1	-0.04	3.4*	-0.051	-5	12	x
CCc1ccc(CNc2ccc(O)cc2)cc1	-0.78	-0.19	-0.21	38*	0	2.9*
CC(=O)Nc1ccc(S(=O)(=O)NC(CC(=O)NCCc2ccccc2)C(C)C)cc1 (stereo not drawn)	x	x	x	x	x	0.29
CCCCOC(=O)CSc1nc2c(c(=O)[nH]c(=O)n2C)n1C/C=C(\C)Cl	-0.49	-0.0019	-0.29	0	7	0.23
CCN(C(=O)C1CCN(S(=O)(=O)c2cccc3nonc23)CC1)c1ccccc1	x	x	x	x	x	0.067
CCCn1c(Sc2nc3c(c(=O)[nH]c(=O)n3C)n2CCC)nc2c1c(=O)[nH]c(=O)n2C	x	x	x	x	x	1
CCOc1ccc2nc(SCC(=O)N3CCN(C(=O)c4ccco4)CC3)sc2c1	x	x	x	x	x	-1.7*
CCOC(=O)c1[nH]c2c(c1C)C(=O)CC(c1ccco1)C2 (stereo not drawn)	-0.79	0.11	0.0053	100*	41*	-1.5
C=CCn1cc(C(=O)NCc2ccco2)c(=O)c2cc(S(=O)(=O)N3CCCCCC3)ccc21	0.52	-0.49	-0.11	16	14	3.3*
Cc1ccc2nc3ccc(N4CCCCCCC4)nn3c(=O)c2c1	x	x	x	x	x	-0.14
Oc1c(CN2CCCCC2)cc(Br)c2cccnc12	0.39	-0.14	-1	49*	19	0.88
Cn1nc(-c2ccc(Cl)cc2)c2cc(C(=O)NCCN3CCOCC3)sc21	-0.75	0.021	-0.11	-4	19	2.6*
CCCC(=O)Nc1cc(-c2cn3cccnc3n2)ccc1OC	-3.4*	0.074	-0.19	x	-2	-0.096
CCOc1ncnc2c1oc1nc(CC(C)C)c3c(c12)CC(C)(C)OC3	x	x	x	x	x	0.85
CCOC(=O)Cc1csc(NC(=O)c2ccc(Br)s2)n1	-0.07	-0.99	2.1	14	-2	2.7*
COc1ccc(S(=O)(=O)Nc2cccc(SC)c2)cc1OC	0.37	-0.2	-1.9	10	5	1.2
O=S1(=O)C=C(Sc2nc3cc(Cl)ccc3o2)c2ccccc21	-2.3*	0.13	-0.4	99*	32	-1
CC(C)(C)C(=O)NCCCc1nc2ccccc2n1CCCOc1ccc(Cl)cc1	x	x	x	x	x	3.4*
COc1ccc2c(c1)c(C(=O)CN1CCOCC1)c(C)n2C	x	-0.91	-0.44	x	x	-0.96
O=C(NCc1ccccc1)c1cnc2n(c1=O)CCS2	-3.5*	0.36	-0.21	2	11	-0.43
Cc1cc(NC(=O)CSc2nc(-c3cccs3)cc(C(F)(F)F)n2)no1	0.16	-0.23	0.89	74*	29	-0.38
N#Cc1c(/N=C/c2ccco2)sc2c1CCCCC2	-4.2*	-0.54	0.78	4	-6	-0.7
C=CCn1c(NC(=O)c2ccccc2)c(C#N)c2nc3ccccc3nc21	2.6	-0.7	21*	7	5	x
Nc1c(S(=O)(=O)c2cccs2)c2nc3ccccc3nc2n1Cc1cccs1	0.58	-0.066	0.16	-12	9	-0.82
Cc1ccccc1S(=O)(=O)NC1OC(=O)C(Cl)=C1Cl (stereo not drawn)	x	-0.39	0.037	4	14	-0.29
